Converted amounts (≈) assume the structure as drawn.
Legend:
Pseudomonas aeruginosa [1] = assay: Compound was tested in vitro for antibacterial activity against the microbial strain Pseudomonas aeruginosa 12.; type: functional
Escherichia coli [2] = assay: Compound was tested in vitro for antibacterial activity against the microbial strain Escherichia coli NIHJ JC-2.; type: functional
Staphylococcus aureus [3] = assay: Compound was tested in vitro for antibacterial activity against the microbial strain Staphylococcus aureus 209P JC-1.; type: functional
Pseudomonas aeruginosa [4] = assay: Antibacterial activity against Pseudomonas aeruginosa 12 microbial strains; was determined expressed as MIC
Mus musculus [5] = assay: Antibacterial activity against Pseudomonas aeruginosa 12 microbial strains in mice was determined expressed as ED50 (mg/kg); type: functional
Summary of the method: (§1)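 Male Std-ddY mice (20 ± 2 g), in groups of 10 or more, were infected with S. aureus 50774 (iv, 5×10^8 cells), E. coli P-5101 (ip, 9×10^6 cells) or P. aeruginosa 12 (ip, 4×10^3 cells). Compounds were suspended in 0.2% sodium (carboxymethyl)cellulose and dosed orally at 0 and 6 h postinfection. Survival was scored at 2 weeks for S. aureus and at 1 week for the others.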

Staphylococcus aureus [6] = assay: Antibacterial activity against Staphylococcus aureus 50774 microbial strains; was determined expressed as MIC
Mus musculus [7] = assay: Antibacterial activity against Escherichia coli P-5101 microbial strains in mice was determined expressed as ED50 (mg/kg); type: functional; summary of the method: as §1
Mus musculus [8] = species on record: Mus musculus; assay: Antibacterial activity (oral efficacy) against systemic infections due to Staphylococcus aureus 50774 microbial strains in mice was determined; type: functional; summary of the method: as §1
Escherichia coli [9] = assay: Antibacterial activity against Escherichia coli P-5101 microbial strains was determined expressed as MIC
Pseudomonas aeruginosa [10] = assay: Compound was tested in vitro for antibacterial activity against the microbial strainP. aeruginosa 12.; type: functional
Summary of the method: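 MIC (µg/mL) was determined by twofold agar dilution on Mueller-Hinton agar at pH 7.4. Inocula were about 10⁶ CFU. Growth was read after 20 h incubation at 37 °C.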

Escherichia coli [11] = assay: Antibacterial activity against Escherichia coli P-5101 microbial strains; was determined expressed as MIC
Staphylococcus aureus [12] = assay: Antibacterial activity against Staphylococcus aureus 50774 microbial strains; was determined expressed as MIC; remark: listed apart in the source

Row | Structure (SMILES) | MIC (Pseudomonas aeruginosa [1]) [µg/mL] | MIC (Escherichia coli [2]) [µg/mL] | MIC (Staphylococcus aureus [3]) [µg/mL] | MIC (Pseudomonas aeruginosa [4]) [µg/mL] | ED50 (Mus musculus [5]) [mg/kg] | MIC (Staphylococcus aureus [6]) [µg/mL] | ED50 (Mus musculus [7]) [mg/kg] | ED50 (Mus musculus [8]) [mg/kg] | MIC (Escherichia coli [9]) [µg/mL] | MIC (Pseudomonas aeruginosa [10]) [µg/mL] | MIC (Escherichia coli [11]) [µg/mL] | MIC (Staphylococcus aureus [12]) [µg/mL]
1 | CCn1cc(C(=O)O)c(=O)c2cc(F)c(-c3ccncc3)nc21 | 3.13 (≈ 9.99 µM) | 0.2 (≈ 0.638 µM) | 0.39 (≈ 1.24 µM) |  |  |  |  |  |  |  |  | 
2 | C=Cn1cc(C(=O)O)c(=O)c2cc(F)c(-c3ccncc3)nc21 | 6.25 (≈ 20.1 µM) | 0.78 (≈ 2.51 µM) | 1.56 (≈ 5.01 µM) |  |  |  |  |  |  |  |  | 
3 | O=C(O)c1cn(CCF)c2nc(-c3ccncc3)c(F)cc2c1=O | 1.56 (≈ 4.71 µM) | 0.2 (≈ 0.604 µM) | 0.39 (≈ 1.18 µM) | 1.56 (≈ 4.71 µM) | 14.9 | 0.39 (≈ 1.18 µM) | 4.91 | 3.37 | 0.1 (≈ 0.302 µM) |  |  | 
4 | CCn1cc(C(=O)O)c(=O)c2ccc(N3CCNCC3)nc21 |  | 6.25 (≈ 20.7 µM) | 12.5 (≈ 41.3 µM) |  |  |  |  |  |  | 12.5 (≈ 41.3 µM) |  | 
5 | O=C(O)c1cn(C2CC2)c2nc(-c3ccncc3)c(F)cc2c1=O | 0.78 (≈ 2.4 µM) | 0.1 (≈ 0.307 µM) | 0.2 (≈ 0.615 µM) | 0.78 (≈ 2.4 µM) | 15 | 0.1 (≈ 0.307 µM) | 4.48 | 5.43 | 0.05 (≈ 0.154 µM) |  |  | 
6 | CCn1cc(C(=O)O)c(=O)c2ccc(-c3ccncc3)nc21 | 12.5 (≈ 42.3 µM) | 0.78 (≈ 2.64 µM) | 1.56 (≈ 5.28 µM) |  |  |  |  |  |  |  |  | 
7 | O=C(O)c1cn(CCO)c2nc(-c3ccncc3)c(F)cc2c1=O | 50 (≈ 152 µM) | 1.56 (≈ 4.74 µM) | 50 (≈ 152 µM) |  |  |  |  |  |  |  |  | 
8 | C=Cn1cc(C(=O)O)c(=O)c2cc(F)c(N3CCNCC3)nc21 | 0.39 (≈ 1.23 µM) | 0.1 (≈ 0.314 µM) | 1.56 (≈ 4.9 µM) |  |  |  |  |  |  |  |  | 
9 | CCn1cc(C(=O)O)c(=O)c2cc(F)c(N3CCNCC3)nc21 [ENOXACIN] | 0.78 (≈ 2.44 µM) | 0.2 (≈ 0.624 µM) | 0.78 (≈ 2.44 µM) | 0.78 (≈ 2.44 µM) | 9 |  | 1.9 | 10 |  |  | 0.1 (≈ 0.312 µM) | 0.78 (≈ 2.44 µM)
10 | O=C(O)c1cn(CCF)c2nc(N3CCNCC3)c(F)cc2c1=O | 0.78 (≈ 2.31 µM) | 0.2 (≈ 0.591 µM) | 0.39 (≈ 1.15 µM) |  |  |  |  |  |  |  |  | 
11 | CCn1cc(C(=O)O)c(=O)c2ccc(-c3ccncc3)cc21 [ROSOXACIN] | 3.13 (≈ 10.6 µM) | 0.39 (≈ 1.33 µM) | 0.78 (≈ 2.65 µM) | 3.13 (≈ 10.6 µM) | 29.2 | 0.39 (≈ 1.33 µM) | 7.3 | 6.8 | 0.2 (≈ 0.68 µM) |  |  | 

From ChEMBL document CHEMBL1123857, “Pyridonecarboxylic acids as antibacterial agents. 9. Synthesis and antibacterial activity of 1-substituted 6-fluoro-1,4-dihydro-4-oxo-7-(4-pyridyl)-1,8-naphthyridine-3-carboxylic acids” (1987)
